Test [1] deals with Enterococcus faecalis. The test is described as follows: Antibacterial activity against vancomycin-resistant Enterococcus faecalis ATCC 51299 after 18 hrs by broth dilution assay. Type of test: functional, organism-based. The conditions noted are these: ATCC 51299, 18 h. The gist of the method:
(§1)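 Broth dilution; MRSA ATCC 43300 in trypticase soy medium, VRE ATCC 51299 in brain heart infusion medium. Cultures grown 14 h on rotary shaker at 38 °C, diluted to A600 0.04-0.06, then further 10-fold, dispensed to microtiter wells. Compounds tested in dilution series, ten replicates each; growth read as A600 after 18 h; IC50 reported.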

Test [2] can be described thus: Cytotoxicity against human HCT 116 cells. In kind it is functional, cell-based.
Test [3] relates to Staphylococcus aureus. Briefly: Antibacterial activity against methicillin-resistant Staphylococcus aureus ATCC 43300 after 18 hrs by broth dilution assay. In kind it is functional, organism-based. The note with it: ATCC 43300, 18 h. Summed up:
as §1

Consider four compounds from ChEMBL document CHEMBL1142606, “Antibiotic bisanthraquinones produced by a streptomycete isolated from a cyanobacterium associated with Ecteinascidia turbinata” (J Nat Prod, 2006).

As to `Cc1cc(O)c2c(c1)C(=O)c1ccc3c(c1C2=O)O[C@@]12O[C@@H](C)[C@H]4C31C(=C(O)C[C@@]4(C)O)C(=O)c1c(O)cccc12` (stereo partly specified), the IC50 stood at 2 µM in test [1], 3.3 µM in test [2] and 0.15 µM in test [3].
Consider `Cc1cc(O)c2c(c1)C(=O)c1ccc3c(c1C2=O)O[C@@]12O[C@@H](C)[C@@]4(O)C31C(=C(O)C[C@@]4(C)O)C(=O)c1c(O)cccc12` (stereo partly specified), for which the IC50 came out at 12 µM in test [1], 5.6 µM in test [2] and 0.36 µM in test [3].
For `CC1=CC(O)=C2C(=O)c3c(O)cccc3[C@@]34Oc5c(ccc6c5C(=O)c5c(O)cc(C)cc5C6=O)C23[C@@H]1[C@H](C)O4` (stereo partly specified), in that order: 130 µM, 6.6 µM and 31 µM.
In the case of `CN(C)[C@@H]1C(O)=C(C(N)=O)C(=O)[C@@]2(O)C(O)=C3C(=O)c4c(O)cccc4[C@@](C)(O)[C@H]3C[C@@H]12` [TETRACYCLINE], the IC50 in test [1] is 0.7 µg/mL; in test [3], 0.2 µg/mL.
